Laboratory results published in ChEMBL document CHEMBL5653631, “A Potent and Selective ULK1 Inhibitor Suppresses Autophagy and Sensitizes Cancer Cells to Nutrient Stress” (iScience, 2018).
Blank lines part the entries; values can stand above or below the compound they belong to.

Columns and labels:
[1] = molecular target: T1, Homeodomain-interacting protein kinase 4 (Homo sapiens) (UniProt Q8NE63); experiment: Inhibition of human recombinant HIPK4 at 500 nM related to control ULK1
T1 sequence (whole entry): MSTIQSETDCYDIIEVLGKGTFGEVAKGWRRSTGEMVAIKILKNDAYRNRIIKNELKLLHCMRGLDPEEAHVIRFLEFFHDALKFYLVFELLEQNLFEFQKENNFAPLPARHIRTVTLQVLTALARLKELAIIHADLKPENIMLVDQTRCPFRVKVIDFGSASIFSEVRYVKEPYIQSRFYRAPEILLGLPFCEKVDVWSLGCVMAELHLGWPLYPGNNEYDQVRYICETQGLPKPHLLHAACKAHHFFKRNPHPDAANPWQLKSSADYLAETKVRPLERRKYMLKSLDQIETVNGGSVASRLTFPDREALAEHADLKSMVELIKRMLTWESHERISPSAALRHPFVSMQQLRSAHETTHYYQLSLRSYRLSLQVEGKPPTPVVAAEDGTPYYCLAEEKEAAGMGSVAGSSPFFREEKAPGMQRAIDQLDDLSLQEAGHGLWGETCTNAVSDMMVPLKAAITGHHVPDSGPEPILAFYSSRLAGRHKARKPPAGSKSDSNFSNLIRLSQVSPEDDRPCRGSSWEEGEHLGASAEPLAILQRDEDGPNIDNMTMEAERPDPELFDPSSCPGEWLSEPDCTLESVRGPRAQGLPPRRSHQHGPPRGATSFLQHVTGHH

[2] = molecular target: RAF proto-oncogene serine/threonine-protein kinase (Homo sapiens) (UniProt P04049); experiment: Inhibition of human recombinant RAF1 at 500 nM related to control ULK1
Chain of RAF proto-oncogene serine/threonine-protein kinase (Homo sapiens) (P04049 whole entry): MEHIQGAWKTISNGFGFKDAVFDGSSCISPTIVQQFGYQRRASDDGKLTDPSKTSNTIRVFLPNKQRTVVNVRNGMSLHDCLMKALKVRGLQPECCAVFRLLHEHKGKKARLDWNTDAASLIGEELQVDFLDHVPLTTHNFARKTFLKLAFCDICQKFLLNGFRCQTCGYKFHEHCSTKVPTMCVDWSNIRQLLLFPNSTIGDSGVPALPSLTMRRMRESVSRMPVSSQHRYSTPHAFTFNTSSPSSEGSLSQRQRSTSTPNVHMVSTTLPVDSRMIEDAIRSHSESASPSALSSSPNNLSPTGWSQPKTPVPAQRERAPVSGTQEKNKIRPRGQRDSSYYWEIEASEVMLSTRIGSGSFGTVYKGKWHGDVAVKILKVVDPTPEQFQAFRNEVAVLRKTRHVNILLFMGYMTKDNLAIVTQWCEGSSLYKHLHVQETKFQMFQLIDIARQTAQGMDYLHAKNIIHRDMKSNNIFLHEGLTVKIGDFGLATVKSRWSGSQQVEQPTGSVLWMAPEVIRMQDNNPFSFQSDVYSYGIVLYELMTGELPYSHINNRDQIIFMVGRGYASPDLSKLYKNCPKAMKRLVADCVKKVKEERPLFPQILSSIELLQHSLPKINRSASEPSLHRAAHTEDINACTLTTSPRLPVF

[3] = molecular target: T2, Mitogen-activated protein kinase kinase kinase 7 (Homo sapiens) (UniProt O43318); experiment: Inhibition of human recombinant TAK1 at 500 nM related to control ULK1
T2 sequence (whole entry): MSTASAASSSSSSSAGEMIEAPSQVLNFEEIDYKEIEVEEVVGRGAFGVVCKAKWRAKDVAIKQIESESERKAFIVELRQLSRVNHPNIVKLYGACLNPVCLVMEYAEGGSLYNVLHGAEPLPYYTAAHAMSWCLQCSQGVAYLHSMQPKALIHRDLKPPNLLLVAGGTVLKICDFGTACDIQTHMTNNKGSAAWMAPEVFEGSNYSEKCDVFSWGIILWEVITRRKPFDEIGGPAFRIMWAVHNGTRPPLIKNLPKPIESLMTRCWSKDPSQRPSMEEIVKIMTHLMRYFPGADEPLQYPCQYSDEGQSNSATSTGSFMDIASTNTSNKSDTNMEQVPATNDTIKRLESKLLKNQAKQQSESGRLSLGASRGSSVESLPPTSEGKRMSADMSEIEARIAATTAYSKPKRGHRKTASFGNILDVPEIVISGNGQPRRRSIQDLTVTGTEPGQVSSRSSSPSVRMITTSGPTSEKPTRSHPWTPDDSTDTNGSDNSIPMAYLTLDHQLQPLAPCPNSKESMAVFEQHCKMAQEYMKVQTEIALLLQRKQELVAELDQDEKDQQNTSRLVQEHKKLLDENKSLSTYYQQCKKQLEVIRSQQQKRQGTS

[4] = molecular target: 5'-AMP-activated protein kinase catalytic subunit alpha-1 (Homo sapiens) (UniProt Q13131); experiment: Inhibition of human recombinant AMPKa1 at 15 nM in presence of ATP by radiometric assay relative to control
Chain of 5'-AMP-activated protein kinase catalytic subunit alpha-1 (Homo sapiens) (Q13131 whole entry, looked up): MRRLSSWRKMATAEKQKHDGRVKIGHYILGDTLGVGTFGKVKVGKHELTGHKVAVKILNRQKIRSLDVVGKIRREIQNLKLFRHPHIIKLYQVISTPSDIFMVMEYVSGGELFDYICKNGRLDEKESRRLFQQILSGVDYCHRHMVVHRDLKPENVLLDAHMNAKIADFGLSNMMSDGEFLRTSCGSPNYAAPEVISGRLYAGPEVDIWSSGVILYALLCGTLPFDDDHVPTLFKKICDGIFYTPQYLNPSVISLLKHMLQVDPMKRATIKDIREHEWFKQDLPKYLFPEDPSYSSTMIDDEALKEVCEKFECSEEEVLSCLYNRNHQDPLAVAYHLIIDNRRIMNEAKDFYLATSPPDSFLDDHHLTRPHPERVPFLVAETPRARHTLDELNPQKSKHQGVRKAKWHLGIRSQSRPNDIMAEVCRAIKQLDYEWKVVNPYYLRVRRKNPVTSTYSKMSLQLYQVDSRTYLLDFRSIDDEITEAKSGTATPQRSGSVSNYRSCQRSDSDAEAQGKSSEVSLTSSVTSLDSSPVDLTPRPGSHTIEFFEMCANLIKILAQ
Procedure, shortened: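 Panel of 327 recombinant human kinases, each assayed in vitro by radiometric activity assay in duplicate at a single inhibitor concentration per compound, chosen with reference to its ULK1 inhibition. Activity remaining was expressed as percent of vehicle control, and percent inhibition was calculated as 100 minus percent activity remaining.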

[5] = molecular target: Serine/threonine-protein kinase pim-1 (Homo sapiens) (UniProt P11309); experiment: Inhibition of human recombinant PIM1 at 15 nM in presence of ATP by radiometric assay relative to control
Chain of Serine/threonine-protein kinase pim-1 (Homo sapiens) (P11309 whole entry, looked up): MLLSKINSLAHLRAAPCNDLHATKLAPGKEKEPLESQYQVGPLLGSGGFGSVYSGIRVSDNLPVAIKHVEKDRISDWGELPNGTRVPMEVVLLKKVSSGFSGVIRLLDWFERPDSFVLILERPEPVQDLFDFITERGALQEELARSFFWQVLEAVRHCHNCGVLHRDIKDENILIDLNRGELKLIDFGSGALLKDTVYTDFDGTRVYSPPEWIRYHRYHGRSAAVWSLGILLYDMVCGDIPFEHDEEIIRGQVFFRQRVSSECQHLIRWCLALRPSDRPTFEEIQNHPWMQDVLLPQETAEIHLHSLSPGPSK

[6] = molecular target: Serine/threonine-protein kinase Nek4 (Homo sapiens) (UniProt P51957); experiment: Inhibition of human recombinant NEK4 at 15 nM related to control ULK1
Chain of Serine/threonine-protein kinase Nek4 (Homo sapiens) (P51957 whole entry, looked up): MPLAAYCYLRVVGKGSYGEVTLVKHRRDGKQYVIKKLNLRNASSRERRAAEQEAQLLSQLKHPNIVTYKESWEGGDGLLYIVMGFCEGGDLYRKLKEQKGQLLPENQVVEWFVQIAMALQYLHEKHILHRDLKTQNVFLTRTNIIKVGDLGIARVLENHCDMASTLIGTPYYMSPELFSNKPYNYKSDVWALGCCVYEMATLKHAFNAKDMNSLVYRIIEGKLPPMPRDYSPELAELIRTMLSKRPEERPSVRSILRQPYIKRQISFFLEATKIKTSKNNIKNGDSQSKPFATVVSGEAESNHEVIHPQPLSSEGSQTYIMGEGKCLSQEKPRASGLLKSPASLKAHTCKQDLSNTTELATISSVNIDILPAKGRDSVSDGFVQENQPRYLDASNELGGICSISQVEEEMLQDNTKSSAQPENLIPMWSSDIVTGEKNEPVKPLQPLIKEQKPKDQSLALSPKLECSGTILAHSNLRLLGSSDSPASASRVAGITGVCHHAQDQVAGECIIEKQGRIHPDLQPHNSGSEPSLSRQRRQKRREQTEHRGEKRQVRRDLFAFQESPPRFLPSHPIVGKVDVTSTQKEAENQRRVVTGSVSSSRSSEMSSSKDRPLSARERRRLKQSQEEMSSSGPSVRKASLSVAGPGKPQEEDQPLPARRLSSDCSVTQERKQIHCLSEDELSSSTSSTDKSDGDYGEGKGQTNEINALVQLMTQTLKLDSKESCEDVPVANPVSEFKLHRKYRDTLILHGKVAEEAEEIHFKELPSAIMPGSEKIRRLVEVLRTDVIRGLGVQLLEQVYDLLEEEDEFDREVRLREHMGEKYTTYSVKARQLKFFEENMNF

[7] = molecular target: Tyrosine-protein kinase BTK (Homo sapiens) (UniProt Q06187); experiment: Inhibition of human recombinant BTK at 40 nM in presence of ATP by radiometric assay relative to control
Chain of Tyrosine-protein kinase BTK (Homo sapiens) (Q06187 whole entry): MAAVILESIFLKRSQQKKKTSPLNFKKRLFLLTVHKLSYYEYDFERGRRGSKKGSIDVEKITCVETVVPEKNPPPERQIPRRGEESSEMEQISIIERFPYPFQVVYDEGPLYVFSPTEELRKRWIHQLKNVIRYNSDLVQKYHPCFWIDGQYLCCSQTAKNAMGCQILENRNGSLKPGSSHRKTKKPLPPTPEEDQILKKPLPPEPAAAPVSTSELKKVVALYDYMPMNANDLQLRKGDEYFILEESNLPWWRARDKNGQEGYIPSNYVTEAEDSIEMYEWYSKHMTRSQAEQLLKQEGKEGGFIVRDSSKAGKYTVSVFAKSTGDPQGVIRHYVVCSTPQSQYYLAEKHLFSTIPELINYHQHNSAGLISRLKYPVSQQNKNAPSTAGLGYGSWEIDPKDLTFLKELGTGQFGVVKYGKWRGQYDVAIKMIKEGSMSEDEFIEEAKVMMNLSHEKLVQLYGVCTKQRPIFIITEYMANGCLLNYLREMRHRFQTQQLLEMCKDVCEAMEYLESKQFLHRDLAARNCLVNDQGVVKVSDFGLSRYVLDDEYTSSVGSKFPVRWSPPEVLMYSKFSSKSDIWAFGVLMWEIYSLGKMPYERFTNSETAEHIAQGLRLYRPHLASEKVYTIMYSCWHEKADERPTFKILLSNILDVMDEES

[8] = molecular target: Tyrosine-protein kinase FRK (Homo sapiens) (UniProt P42685); experiment: Inhibition of human recombinant FRK at 40 nM in presence of ATP by radiometric assay relative to control
Chain of Tyrosine-protein kinase FRK (Homo sapiens) (P42685 whole entry): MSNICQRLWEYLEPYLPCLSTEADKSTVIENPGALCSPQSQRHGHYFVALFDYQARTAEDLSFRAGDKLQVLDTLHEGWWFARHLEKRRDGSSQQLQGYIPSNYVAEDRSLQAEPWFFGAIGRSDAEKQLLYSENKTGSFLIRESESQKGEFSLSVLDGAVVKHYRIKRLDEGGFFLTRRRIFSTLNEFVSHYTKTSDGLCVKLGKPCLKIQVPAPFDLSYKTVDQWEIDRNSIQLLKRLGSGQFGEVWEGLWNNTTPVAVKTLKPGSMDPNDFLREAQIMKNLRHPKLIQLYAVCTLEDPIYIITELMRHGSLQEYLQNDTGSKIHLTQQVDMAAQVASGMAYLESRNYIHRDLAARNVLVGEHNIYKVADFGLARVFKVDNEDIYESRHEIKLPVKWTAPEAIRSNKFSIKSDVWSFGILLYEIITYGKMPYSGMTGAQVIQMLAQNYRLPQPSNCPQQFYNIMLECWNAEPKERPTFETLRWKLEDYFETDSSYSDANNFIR

[9] = molecular target: T3, Tyrosine-protein kinase ZAP-70 (Homo sapiens) (UniProt P43403); experiment: Inhibition of human recombinant ZAP70 at 40 nM in presence of ATP by radiometric assay relative to control
T3 sequence (whole entry): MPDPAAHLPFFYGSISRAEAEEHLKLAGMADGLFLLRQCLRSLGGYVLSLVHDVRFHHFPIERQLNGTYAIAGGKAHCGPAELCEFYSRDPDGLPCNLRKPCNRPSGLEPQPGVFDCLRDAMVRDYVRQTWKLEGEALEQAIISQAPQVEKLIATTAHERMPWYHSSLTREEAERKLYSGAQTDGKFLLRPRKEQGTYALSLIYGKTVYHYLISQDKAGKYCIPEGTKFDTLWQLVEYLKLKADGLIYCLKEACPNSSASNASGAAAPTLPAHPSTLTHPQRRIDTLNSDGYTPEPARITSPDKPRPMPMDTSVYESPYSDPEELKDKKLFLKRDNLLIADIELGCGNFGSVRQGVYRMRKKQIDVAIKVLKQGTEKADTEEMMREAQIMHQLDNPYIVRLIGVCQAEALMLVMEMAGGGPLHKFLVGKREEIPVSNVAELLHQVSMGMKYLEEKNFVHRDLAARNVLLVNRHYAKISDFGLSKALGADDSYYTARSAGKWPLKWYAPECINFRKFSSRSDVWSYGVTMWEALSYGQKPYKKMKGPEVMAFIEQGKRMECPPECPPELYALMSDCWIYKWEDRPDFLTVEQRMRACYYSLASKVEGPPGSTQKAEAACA

[10] = molecular target: Serine/threonine-protein kinase mTOR (Homo sapiens) (UniProt P42345); experiment: Inhibition of human recombinant FRAP at 40 nM related to control ULK1

- fold change (FC) [1]: 0.12
- fold change (FC) [2]: 0.15
- fold change (FC) [3]: 0.03
Compound: CNC(=O)c1ccccc1Oc1nc(Nc2cc(OC)c(OC)c(OC)c2)ncc1Br

- inhibition [4]: 58%
- inhibition [5]: 14%
- fold change (FC) [6]: 0.07
Compound: CC(C)[C@H](NC(=O)c1cc(-c2cnn3cc(-c4ccc(OCCN5CCCCC5)cc4)cnc23)cs1)C(F)(F)F

- inhibition [7]: 0%
- inhibition [8]: 0%
- inhibition [9]: 0%
- fold change (FC) [10]: 0
Compound: O=C(N[C@@H](C1CC1)C(F)(F)F)c1cc(-c2cnn3cc(-c4ccc(F)cc4)cnc23)cs1
